Kir21 inh: inhibitors of mouse Kir2.1 inward-rectifier potassium channel. HEK293-Kir2.1, FluxOR thallium flux fluorescence; stronger effect = lower value. AID 1672, 2009. Inward rectifier potassium channel 2 (Mus musculus), P35561. B-score at 10 µM. hit rate 0.85% among 310,000;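 active = fluorescence ratio B-score at or below minus 3 SD of library scores, with starting-brightness B-score within 2 SD, cut at about -4.2 in these data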;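 note: channel flux triggered by added potassium and thallium sulfate stimulus; B-score of peak minus minimum fluorescence over baseline after thallium stimulus; more negative B-score means stronger Kir2.1 block with less thallium influx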
ANO1 block: TMEM16A chloride channel inhibitors, primary screen, cell-based, HTS; HEK293 TMEM16A/YFP iodide influx fluorescence, ionomycin; normalized B-score (activity score, 25-100; higher = stronger inhibition) at 10 µM; hit rate 1.2% among 310,000;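 active = ratio plate-corrected score three or more library SD toward inhibition, starting fluorescence score within five deviations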;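 note: score derived from kinetic fluorescence span divided by baseline fluorescence per well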
SR-BI HDL uptake: inhibitors of SR-BI mediated HDL lipid uptake, primary screen, ldlA[mSR-BI] cells, fluorescence, single point. ldlA[mSR-BI] CHO cells, DiI-HDL uptake fluorescence, 3 h. inhibition, % at 12.5 µM. hit rate 0.96% among 320,000;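 active = mean replicate inhibition of at least 70% and a set share of replicates each scoring 70 or more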
TMEM16A act: TMEM16A chloride channel activators or potentiators, primary screen, cell-based, HTS | Anoctamin-1 (Mus musculus), Q8BHY3 | HEK293 TMEM16A/YFP-H148Q/I152L, iodide quench fluorescence; stronger effect = lower value | B-score at 10 µM | hit rate 0.3% among 340,000 | AID 623877, 2012;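 active = fluorescence-ratio B-score plate-corrected deviation score at least 3 library SD below zero, with starting fluorescence score within 5 deviations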;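 note: channel opened by trigger with iodide after compound preincubation; score built on the fluorescence ratio of max minus min over baseline; more negative score means more quench and so TMEM16A activation or potentiation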
SR-BI DiI-HDL act: activators of SR-BI mediated DiI-HDL uptake, primary screen, ldlA[mSR-BI] CHO cells, DiI fluorescence; 3 h; 100 = double the neutral-control signal; activation, % at 12.5 µM; hit rate 0.096% among 320,000; AID 504775, 2011;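 active = mean replicate activation of at least 60% and every replicate at or above 60%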
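Assay system: LDL receptor-deficient CHO ldlA cells overexpressing murine SR-BI / Medium: BSA-supplemented, HEPES-buffered Ham's F12, pH 7.4 / Probe or stimulus: DiI-labelled HDL at 10 µg/mL final / Timing: compound with DiI-HDL co-incubation, 3 h at 37 °C / Technique: bottom-read cell fluorescence after medium removal, ex 550/em 595 nm / Measure: HDL uptake via cellular fluorescence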
DNA FID counter: compounds displacing fluorescent DNA intercalator, primary screen, artefact control for HCV NS3 helicase inhibitor project, biochemical, FID fluorescence; DNA fluorescent intercalator displacement; inhibition, % at 7.9 µM; hit rate 0.17% among 290,000; AID 1845, 2009; in the data active = inhibition above about 37%;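 note: higher means more ethidium bromide displaced from hairpin DNA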
TMEM16A reconf: TMEM16A chloride channel inhibitors, confirmation, cell-based, re-confirmation. shares compounds with ANO1 block. HEK293 TMEM16A/YFP-H148Q, iodide quench fluorescence; ionomycin added to raise cell calcium. inhibition, % at 10 µM. hit rate 39% among 2,300. AID 652189, 2013;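 active = mean duplicate percent inhibition, scaled so buffer wells are 0 and the reference blocker 100, over three buffer SD above buffer mean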
TMEM16A Ca cntr: calcium mobilization in TMEM16A/YFP HEK293 cells, confirmation, counter-screen for TMEM16A inhibitor project; shares compounds with ANO1 block; calcium response (% of ionomycin), % at 10 µM; Fluo4 calcium mobilization; AID 652231, 2013; hit rate 2% among 2,300;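 active = duplicate-averaged calcium signal over 20% of the ionomycin maximum, relative to buffer baseline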;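 note: each well's signal is peak minus trough fluorescence divided by its pre-addition baseline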
Parental YFP cnt: iodide YFP quench changes in parental YFP-HEK293, counter-screen for TMEM16A inhibitor project, cell-based | shares compounds with ANO1 block | ionomycin | YFP ratio F(max-min)/F0 at 10 µM | 2,300 tested, under 10 active | AID 652233, 2013;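 active = yellow fluorescent protein signal ratio exceeding the buffer control mean by over 5 SD of those controls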;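 note: ratio is mean of duplicate wells from kinetic YFP trace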
ClC-1 rat inh: ClC-1 chloride channel inhibition, selectivity assay for TMEM16A inhibitor project, cell-based, voltage-dependent ClC-1. AID 652236, 2013. 2,300 tested, under 10 active. shares compounds with ANO1 block. CHO ClC-1-YFP, iodide influx fluorescence quench; iodide control reads 0, buffer control 100. ratio percent, % at 10 µM;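 active = duplicate-mean ratio percent above the mean of iodide-only control wells, which defines zero, plus 5 of their SD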;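 note: higher percent means stronger block of ClC-1 iodide influx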
Target sequence (P35524 whole entry, looked up): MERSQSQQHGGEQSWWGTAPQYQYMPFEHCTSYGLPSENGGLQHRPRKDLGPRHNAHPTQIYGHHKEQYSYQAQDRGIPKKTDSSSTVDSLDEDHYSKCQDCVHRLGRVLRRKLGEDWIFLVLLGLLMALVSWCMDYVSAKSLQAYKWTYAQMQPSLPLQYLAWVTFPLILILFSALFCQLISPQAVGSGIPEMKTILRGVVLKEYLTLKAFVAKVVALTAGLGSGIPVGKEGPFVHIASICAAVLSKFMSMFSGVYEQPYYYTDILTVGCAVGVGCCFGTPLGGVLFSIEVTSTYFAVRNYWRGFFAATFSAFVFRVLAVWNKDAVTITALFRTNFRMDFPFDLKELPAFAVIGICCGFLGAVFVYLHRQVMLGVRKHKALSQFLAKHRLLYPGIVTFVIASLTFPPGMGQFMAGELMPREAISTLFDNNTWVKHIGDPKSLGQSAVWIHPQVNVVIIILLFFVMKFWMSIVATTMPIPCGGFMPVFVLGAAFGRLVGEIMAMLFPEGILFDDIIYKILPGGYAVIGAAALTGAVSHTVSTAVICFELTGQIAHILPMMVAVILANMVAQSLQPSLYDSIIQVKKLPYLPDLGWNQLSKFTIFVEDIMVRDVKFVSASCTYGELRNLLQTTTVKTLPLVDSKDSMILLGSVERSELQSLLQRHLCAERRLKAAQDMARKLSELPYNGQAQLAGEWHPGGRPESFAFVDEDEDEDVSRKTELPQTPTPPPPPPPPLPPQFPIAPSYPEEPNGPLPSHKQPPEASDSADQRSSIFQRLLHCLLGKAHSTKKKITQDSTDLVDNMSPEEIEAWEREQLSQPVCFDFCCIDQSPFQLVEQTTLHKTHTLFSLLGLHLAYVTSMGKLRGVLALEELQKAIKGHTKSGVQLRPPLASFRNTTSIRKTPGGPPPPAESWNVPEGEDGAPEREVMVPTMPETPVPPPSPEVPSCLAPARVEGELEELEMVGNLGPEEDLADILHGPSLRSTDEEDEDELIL
Of the large screens only hits and unclear results are named; the others gave an inactive call (follow-up assays come after a bar, where shown). Hits are enriched below; roughly 3% of the tested compounds scored in any of these assays.

CCOC(=O)C(NC(=O)c1ccccc1)C(C)(C)SCc1ccccc1 (stereo unspecified)	none (no result: Kir21 inh, ANO1 block, DNA FID counter)
Cn1c(COc2ccc(Cl)cc2)nnc1SCC(=O)NC1CCCC1	none (no result: SR-BI HDL uptake, SR-BI DiI-HDL act)
CCC(=O)N1c2ccc(S(=O)(=O)N3CCN(c4ccc([N+](=O)[O-])cc4)CC3)cc2CC1C (stereo unspecified)	ANO1 block 25 | TMEM16A reconf inactive | TMEM16A Ca cntr inactive | Parental YFP cnt inactive | ClC-1 rat inh inactive
CCN(CC)C(=O)C1CCCN(Cc2ccccc2)C1 (stereo unspecified)	none
O=C(CCS(=O)(=O)c1ccccc1)Nc1ncc([N+](=O)[O-])s1	none
Nc1ccc(-c2ccc(C(=O)O)s2)cn1	none
COCCN=c1scc(-c2ccco2)n1/N=C/c1ccc(O)c(O)c1O	none (no result: Kir21 inh)
C/C(N)=C(/C#N)C(=O)COC(=O)C1CCC(C(C)(C)C)CC1 (stereo unspecified)	Kir21 inh -11.4, ANO1 block 25 (no result: SR-BI HDL uptake, SR-BI DiI-HDL act) | TMEM16A reconf 28.0% | TMEM16A Ca cntr inactive | Parental YFP cnt inactive | ClC-1 rat inh inactive
CCOc1ccc(OCc2ccc(C(=O)N3N=C(C(F)F)CC3(O)C(F)F)o2)cc1 (stereo unspecified)	ANO1 block 25 | TMEM16A reconf inactive | TMEM16A Ca cntr inactive | Parental YFP cnt inactive | ClC-1 rat inh inactive
CC(C)(C)c1ccc(OCc2ccc(C(=O)NCc3cccnc3)o2)cc1	ANO1 block 100 | TMEM16A reconf inactive | TMEM16A Ca cntr inactive | Parental YFP cnt inactive | ClC-1 rat inh inactive
C=CCOc1ccc(/C=C2\SC(=S)N(NS(=O)(=O)c3ccc(C)cc3)C2=O)cc1	ANO1 block 100 | TMEM16A reconf 72% | TMEM16A Ca cntr inactive | Parental YFP cnt inactive | ClC-1 rat inh inactive
COc1cc(CNn2c(C)n[nH]c2=S)cc(Cl)c1OCc1ccc(F)cc1	none
Cc1ccc(OCCC(=O)O)cc1	none
CCN(CCCNC(=O)c1c(C)cc(=O)oc1C)c1ccccc1	ANO1 block 25 | TMEM16A reconf inactive | TMEM16A Ca cntr inactive | Parental YFP cnt inactive | ClC-1 rat inh inactive
CCN(CC)S(=O)(=O)c1cc(-c2nnc(-c3ccc(Br)cc3)o2)ccc1Cl	ANO1 block 25 | TMEM16A reconf inactive | TMEM16A Ca cntr inactive | Parental YFP cnt inactive | ClC-1 rat inh inactive
CC1CC(C)(C)CC2(C1)NC(=O)N(CC(=O)N(Cc1ccccc1)c1ccccc1)C2=O (stereo unspecified)	none (no result: DNA FID counter)
COc1cccc(C(=O)/C(C#N)=N/Nc2cccc(-c3ccnc(C)n3)c2)c1	ANO1 block 100 | TMEM16A reconf inactive | TMEM16A Ca cntr inactive | Parental YFP cnt inactive | ClC-1 rat inh inactive
COC(=O)c1cccc(Nc2ncnc3sccc23)c1	ANO1 block 100 | TMEM16A reconf 26% | TMEM16A Ca cntr inactive | Parental YFP cnt inactive | ClC-1 rat inh inactive

Source: PubChem BioAssay
